Measurements as given in ChEMBL document CHEMBL3351332 (J Med Chem, 2014).

Key:
Cannabinoid receptor 1 [1] = target: T1, Cannabinoid receptor 1 (Homo sapiens, UniProt P21554); experiment: Antagonist activity at human CB1 receptor stably expressed in RD-HGA16 cells assessed as inhibition of CP55,940-induced calcium mobilization after 15 mins by FLIPR assay; format: functional, cell-based
Cannabinoid receptor 1 [2] = target: T1, Cannabinoid receptor 1; experiment: Agonist activity at human CB1 receptor stably expressed in RD-HGA16 cells assessed as calcium mobilization at 10000 nM after 15 mins by FLIPR assay relative to CP55,940; format: functional, cell-based
Summary of the method: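 Cells plated at 25 000/well the day before in Ham's F12 with 10% FBS, then loaded 45 min at 37 °C with Calcium 5 dye in HBSS/20 mM HEPES/2.5 mM probenecid, pH 7.4. Vehicle pretreatment for 15 min at 37 °C; test compound added on-line, fluorescence read every 1 s over 90 s.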

Cannabinoid receptor 2 [3] = target: T2, Cannabinoid receptor 2 (Homo sapiens, UniProt P34972); experiment: Antagonist activity at human CB2 receptor stably expressed in CHO-RD-HGA16 cells assessed as inhibition of CP55,940-induced calcium mobilization at 10000 nM after 15 mins by FLIPR assay; format: functional, cell-based
T2 sequence (P34972 whole entry): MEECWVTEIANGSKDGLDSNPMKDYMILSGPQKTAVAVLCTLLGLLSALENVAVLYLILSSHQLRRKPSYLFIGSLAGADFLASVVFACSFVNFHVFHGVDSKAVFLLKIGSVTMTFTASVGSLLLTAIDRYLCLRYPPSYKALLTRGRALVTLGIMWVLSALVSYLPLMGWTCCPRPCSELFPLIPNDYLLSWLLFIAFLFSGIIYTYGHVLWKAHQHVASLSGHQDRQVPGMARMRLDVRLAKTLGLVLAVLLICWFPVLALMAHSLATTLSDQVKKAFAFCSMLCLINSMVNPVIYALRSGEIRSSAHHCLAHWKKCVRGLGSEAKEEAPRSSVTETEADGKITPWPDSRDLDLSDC

Cannabinoid receptor 1 [4] = target: T1, Cannabinoid receptor 1; experiment: Displacement of [3H]CP55,940 from human CB1 receptor expressed in HEK293 cells after 1 hr by scintillation counting; format: cell-based
Cannabinoid receptor 1 [5] = target: T1, Cannabinoid receptor 1; experiment: Displacement of [3H]CP55,940 from human CB1 receptor expressed in HEK293 cells after 1 hr by scintillation counting relative to control; format: cell-based
Cannabinoid receptor 2 [6] = target: T2, Cannabinoid receptor 2; experiment: Antagonist activity at human CB2 receptor stably expressed in CHO-RD-HGA16 cells assessed as inhibition of CP55,940-induced calcium mobilization after 15 mins by FLIPR assay; format: functional, cell-based
Cannabinoid receptor 1 [7] = target: T1, Cannabinoid receptor 1; experiment: Allosteric modulation at human CB1 receptor stably expressed in RD-HGA16 cells assessed as inhibition of CP55,940-induced calcium mobilization after 15 mins by FLIPR assay; format: functional, cell-based
Summary of the method: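 Cells plated the day before at 25 000/well and loaded 45 min at 37 °C with Calcium 5 dye in HBSS/20 mM HEPES/2.5 mM probenecid, pH 7.4. Fluorescence was read every 1 s for 90 s.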

T1 sequence (P21554 whole entry): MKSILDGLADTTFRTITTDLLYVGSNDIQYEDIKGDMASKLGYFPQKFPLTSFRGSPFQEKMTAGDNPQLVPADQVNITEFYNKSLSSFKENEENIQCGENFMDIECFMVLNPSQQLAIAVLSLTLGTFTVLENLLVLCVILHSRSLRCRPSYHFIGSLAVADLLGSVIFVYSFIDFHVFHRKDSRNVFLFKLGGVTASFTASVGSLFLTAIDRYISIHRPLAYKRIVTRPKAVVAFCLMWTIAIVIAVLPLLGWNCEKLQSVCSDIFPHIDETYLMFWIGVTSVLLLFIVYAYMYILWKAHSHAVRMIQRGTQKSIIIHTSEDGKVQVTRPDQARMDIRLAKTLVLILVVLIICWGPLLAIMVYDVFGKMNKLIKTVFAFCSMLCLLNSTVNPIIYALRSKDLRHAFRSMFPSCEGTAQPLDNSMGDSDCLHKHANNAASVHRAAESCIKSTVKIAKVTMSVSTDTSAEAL

| Compound | IC50 (Cannabinoid receptor 1 [1]) | Activity (Cannabinoid receptor 1 [2]) | inhibition (Cannabinoid receptor 2 [3]) | EC50 (Cannabinoid receptor 1 [4]) | Emax (Cannabinoid receptor 1 [5]) | IC50 (Cannabinoid receptor 2 [6]) | Activity (Cannabinoid receptor 1 [7]) | inhibition (Cannabinoid receptor 1 [1]) |
| --- | --- | --- | --- | --- | --- | --- | --- | --- |
| O=C(Nc1cccc(-c2cccc(N3CCCC3)n2)c1)Nc1cccc2ccccc12 | > 10000 nM | < 15% | < 35% |  |  |  |  |  |
| CN(C)c1ccc(NC(=O)Nc2cccc(-c3cccc(N4CCCC4)n3)c2)cc1 | 1640 nM | < 15% | < 35% |  |  |  |  |  |
| O=C(Nc1ccc(Cl)nc1)Nc1cccc(-c2cccc(N3CCCC3)n2)c1 | 135 nM | < 15% | < 35% | 408 nM | 196% |  |  |  |
| Cc1cc(C)cc(NC(=O)Nc2cccc(-c3cccc(N4CCCC4)n3)c2)c1 | 1880 nM | < 15% | < 35% |  |  |  |  |  |
| O=C(Nc1cc(Cl)cc(Cl)c1)Nc1cccc(-c2cccc(N3CCCC3)n2)c1 | 716 nM | 22.2% |  |  |  | > 10 µM |  |  |
| Cc1cccc(C)c1NC(=O)Nc1cccc(-c2cccc(N3CCCC3)n2)c1 | > 10000 nM | < 15% | < 35% |  |  |  |  |  |
| CNc1cccc(-c2cccc(NC(=O)Nc3ccc(Cl)cc3)c2)n1 | 317 nM | < 15% | < 35% |  |  |  |  |  |
| O=C(Nc1ccc([N+](=O)[O-])cc1)Nc1cccc(-c2cccc(N3CCCC3)n2)c1 | 100 nM | 27.9% | < 35% |  |  |  |  |  |
| O=C(Nc1cccc(-c2cccc(N3CCCC3)n2)c1)Nc1ccc2ccccc2c1 | 888 nM | < 15% | < 35% |  |  |  |  |  |
| COc1cc(NC(=O)Nc2cccc(-c3cccc(N4CCCC4)n3)c2)cc(OC)c1OC | > 10000 nM | < 15% |  |  |  | > 10 µM |  |  |
| O=C(Nc1ccccc1)Nc1cccc(-c2cccc(N3CCCC3)n2)c1 | 166 nM | < 15% | < 35% |  |  |  |  |  |
| CCCN(C)c1cccc(-c2cccc(NC(=O)Nc3ccc(Cl)cc3)c2)n1 | 156 nM | < 15% | < 35% |  |  |  |  |  |
| CCCCNc1cccc(-c2cccc(NC(=O)Nc3ccc(Cl)cc3)c2)n1 | 93 nM | 26.5% | < 35% | 1520 nM | 161% |  |  |  |
| CCCN(CCC)c1cccc(-c2cccc(NC(=O)Nc3ccc(Cl)cc3)c2)n1 | 372 nM | 29% | < 35% |  |  |  |  |  |
| CC(C)c1ccccc1NC(=O)Nc1cccc(-c2cccc(N3CCCC3)n2)c1 | > 10000 nM | < 15% | < 35% |  |  |  |  |  |
| CN(C)c1cccc(-c2cccc(NC(=O)Nc3ccc(Cl)cc3)c2)n1 | 27.4 nM | < 15% | < 35% | 663 nM | 184% |  | Dose-dependent effect |  |
| O=C(Nc1ccc(Cl)cc1)Nc1cccc(-c2cccc(N3CCCC3)n2)c1 |  | 28.2% |  |  | 174% | > 10 µM |  | Dose-dependent effect |
| Cc1ccc(NC(=O)Nc2cccc(-c3cccc(N4CCCC4)n3)c2)cc1 | 203 nM | < 15% | < 35% |  |  |  |  |  |
| O=C(Nc1cccc(-c2cccc(N3CCCC3)n2)c1)Nc1ccc(Cl)c(Cl)c1 | 161 nM | < 15% |  |  |  | > 10 µM |  |  |

| Compound | IC50 (Cannabinoid receptor 1 [1]) | Activity (Cannabinoid receptor 1 [2]) | inhibition (Cannabinoid receptor 2 [3]) | EC50 (Cannabinoid receptor 1 [4]) | Emax (Cannabinoid receptor 1 [5]) | IC50 (Cannabinoid receptor 2 [6]) | Activity (Cannabinoid receptor 1 [7]) | inhibition (Cannabinoid receptor 1 [1]) |
| --- | --- | --- | --- | --- | --- | --- | --- | --- |
| CCN(CC)c1cccc(-c2cccc(NC(=O)Nc3ccc(Cl)cc3)c2)n1 | 125 nM | < 15% | < 35% |  |  |  |  |  |
| CCCCCCNc1cccc(-c2cccc(NC(=O)Nc3ccc(Cl)cc3)c2)n1 | 1360 nM | < 15% | < 35% |  |  |  |  |  |
| N#Cc1ccc(NC(=O)Nc2cccc(-c3cccc(N4CCCC4)n3)c2)cc1 | 33 nM | 30% |  | 55.2 nM | 172% | > 10 µM | Dose-dependent effect |  |
| CCc1c(C(=O)NCCc2ccc(N3CCCCC3)cc2)[nH]c2ccc(Cl)cc12 |  |  |  |  |  |  |  | Dose-dependent effect |
| O=C(Nc1ccc(Cl)cc1)Nc1cccc(-c2cccc(NC3CCCC3)n2)c1 | 501 nM | 35% |  |  |  | > 10 µM |  |  |
| CCN(C)c1cccc(-c2cccc(NC(=O)Nc3ccc(Cl)cc3)c2)n1 | 53.7 nM | < 15% | < 35% |  |  |  |  |  |
| O=C(Nc1ccc(Br)cc1)Nc1cccc(-c2cccc(N3CCCC3)n2)c1 | 98 nM | < 15% | < 35% |  |  |  |  |  |
| O=C(Nc1ccc(Cl)cc1)Nc1cccc(-c2cccc(N3CCCCC3)n2)c1 | 95 nM | 35% |  |  | 132% | > 10 µM |  |  |
| CCCCCNc1cccc(-c2cccc(NC(=O)Nc3ccc(Cl)cc3)c2)n1 | 867 nM | < 15% | < 35% |  |  |  |  |  |
| CCCNc1cccc(-c2cccc(NC(=O)Nc3ccc(Cl)cc3)c2)n1 | 311 nM | 19.6% | < 35% |  |  |  |  |  |
| CCCCN(CCCC)c1cccc(-c2cccc(NC(=O)Nc3ccc(Cl)cc3)c2)n1 | 693 nM | < 15% | < 35% |  |  |  |  |  |
| CCNc1cccc(-c2cccc(NC(=O)Nc3ccc(Cl)cc3)c2)n1 | 181 nM | < 15% | < 35% |  |  |  |  |  |
| COc1ccc(NC(=O)Nc2cccc(-c3cccc(N4CCCC4)n3)c2)cc1 | 189 nM | < 15% | < 35% |  |  |  |  |  |
| CCCCN(C)c1cccc(-c2cccc(NC(=O)Nc3ccc(Cl)cc3)c2)n1 | 104 nM | 22.1% | < 35% |  |  |  |  |  |
| CC(=O)Nc1cccc(-c2cccc(NC(=O)Nc3ccc(Cl)cc3)c2)n1 | 251 nM | 47% |  |  |  | 5.12 µM |  |  |
| CCc1ccccc1NC(=O)Nc1cccc(-c2cccc(N3CCCC3)n2)c1 | > 10000 nM | < 15% | < 35% |  |  |  |  |  |
| O=C(Nc1cccc(Cl)c1)Nc1cccc(-c2cccc(N3CCCC3)n2)c1 | 228 nM | 19.6% | < 35% |  |  |  |  |  |
| O=C(Nc1cccc(-c2cccc(N3CCCC3)n2)c1)Nc1ccc2c(c1)OCO2 | 312 nM | < 15% | < 35% |  |  |  |  |  |
| O=C(Nc1ccc(F)cc1)Nc1cccc(-c2cccc(N3CCCC3)n2)c1 | 32 nM | 23.2% | < 35% | 207 nM | 172% |  |  |  |
